Experimental data as given in ChEMBL document CHEMBL4190200, “Inhibition Potential of Cycloartane-Type Glycosides from the Roots of Cimicifuga dahurica against Soluble Epoxide Hydrolase” (J Nat Prod, 2017).
Calls of active or inactive are those of the source. The calls are words filed in the database; no cut-off is given here.

How the values were obtained:
[1] = target: T1, Bifunctional epoxide hydrolase 2 (Homo sapiens) (UniProt P34913); experiment: Competitive inhibition of soluble epoxide hydrolase (unknown origin) using PHOME as substrate measured for 1 hr by Lineweaver-Burk plot analysis
T1 sequence (whole entry): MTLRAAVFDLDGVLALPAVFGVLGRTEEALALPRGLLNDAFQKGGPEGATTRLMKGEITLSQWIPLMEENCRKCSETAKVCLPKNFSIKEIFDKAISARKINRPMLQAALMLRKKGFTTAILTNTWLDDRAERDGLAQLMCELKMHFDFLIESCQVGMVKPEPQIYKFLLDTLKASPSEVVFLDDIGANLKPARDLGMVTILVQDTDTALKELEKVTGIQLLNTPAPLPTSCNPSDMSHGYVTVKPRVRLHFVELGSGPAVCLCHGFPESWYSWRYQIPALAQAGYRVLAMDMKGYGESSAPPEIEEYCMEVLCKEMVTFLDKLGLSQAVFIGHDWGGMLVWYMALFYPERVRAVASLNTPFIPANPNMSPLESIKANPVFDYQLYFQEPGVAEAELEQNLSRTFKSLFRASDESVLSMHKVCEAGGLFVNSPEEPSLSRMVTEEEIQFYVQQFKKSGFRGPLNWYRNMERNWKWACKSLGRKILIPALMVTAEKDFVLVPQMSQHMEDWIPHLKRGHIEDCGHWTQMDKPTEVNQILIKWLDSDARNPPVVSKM

[2] = target: T2, Bifunctional epoxide hydrolase 2 (Homo sapiens, UniProt P34913); experiment: Inhibition of soluble epoxide hydrolase (unknown origin) using PHOME as substrate measured for 1 hr by fluorescence assay
T2 sequence (P34913 whole entry): T1 sequence (whole entry)

[3] = target: T1, Bifunctional epoxide hydrolase 2 (Homo sapiens); experiment: Inhibition of soluble epoxide hydrolase (unknown origin) using PHOME as substrate at 100 uM measured for 1 hr by fluorescence assay relative to control
Outline: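 sEH (31.6 ng/mL) mixed with compound in MeOH in 25 mM Bis-Tris-HCl, pH 7.0, with 0.1 mg/mL BSA; 40 μM PHOME substrate (stock added) started the reaction at 37 °C. Fluorescence read at ex 330/em 465 nm for 1 h. Activity (%) taken from the signal change between 0 and 40 min, relative to the uninhibited control. Positive control AUDA.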

[4] = target: T1, Bifunctional epoxide hydrolase 2 (Homo sapiens); experiment: Non-competitive inhibition of soluble epoxide hydrolase (unknown origin) using PHOME as substrate measured for 1 hr by Lineweaver-Burk plot analysis
[5] = target: T1, Bifunctional epoxide hydrolase 2 (Homo sapiens); experiment: Mixed inhibition of soluble epoxide hydrolase (unknown origin) using PHOME as substrate measured for 1 hr by Lineweaver-Burk plot analysis

| SMILES | inhibition mode [1] | IC50 [2] [µM] | inhibition [3] [%] | inhibition [4] | inhibition [5] |
| --- | --- | --- | --- | --- | --- |
| CC(=O)OC(C)(C)[C@H]1O[C@@]23O[C@@H]1C[C@@H](C)[C@@H]2[C@@]1(C)CC[C@@]24C[C@@]25CC[C@H](O[C@@H]2OC[C@@H](O)[C@H](O)[C@H]2O)C(C)(C)[C@@H]5CC=C4[C@]1(C)[C@H]3O | Active | 24 | 76.7 |  |  |
| C[C@@H]1C[C@H]([C@@H](O)C(C)(C)O)O[C@]2(O)[C@H]1[C@@]1(C)CC[C@@]34C[C@@]35CC[C@H](O[C@@H]3OC[C@@H](O)[C@H](O)[C@H]3O)C(C)(C)[C@@H]5CC=C4[C@]1(C)[C@H]2O | Active | 10.7 | 84.8 |  |  |
| C[C@H]1[C@H]2[C@@H](O[C@@]3(O)[C@@H]1OC(C)(C)[C@H]3O)[C@H](O)[C@@]1(C)[C@@H]3CC[C@H]4C(C)(C)[C@@H](O[C@@H]5OC[C@@H](O)[C@H](O)[C@H]5O)CC[C@@]45C[C@@]35CC[C@]21C | Active | 4.4 | 70.2 |  |  |
| CC(=O)O[C@H](C[C@@H](C)[C@H]1C(=O)[C@H](O)[C@@]2(C)C3=CC[C@H]4C(C)(C)[C@@H](O[C@@H]5OC[C@@H](O)[C@H](O)[C@H]5O)CC[C@@]45C[C@@]35CC[C@]12C)[C@@H](O)C(C)(C)O |  | 5.2 | 72.4 | Active |  |
| CC(=O)O[C@H]([C@H]1C[C@@H](C)[C@H]2[C@@](O)(O1)[C@H](O)[C@@]1(C)[C@@H]3CC[C@H]4C(C)(C)[C@@H](O[C@@H]5OC[C@@H](O)[C@H](O)[C@H]5O)CC[C@@]45C[C@@]35CC[C@]21C)C(C)(C)O | Active | 0.4 | 66.1 |  |  |
| C[C@@H]1C[C@H]2O[C@]3(O[C@H]2C(C)(C)O)[C@H]1[C@@]1(C)[C@H](O)C[C@@]24C[C@@]25CC[C@H](O[C@@H]2OC[C@@H](O)[C@H](O)[C@H]2O)C(C)(C)[C@@H]5CC=C4[C@]1(C)[C@H]3O |  | 18.5 | 61.9 | Active |  |
| CC(=O)O[C@H]1[C@H](O[C@H]2CC[C@]34C[C@]35CC[C@]3(C)[C@H]6[C@H](C)C[C@H]7O[C@@]6(O[C@H]7C(C)(C)O)[C@H](O)[C@@]3(C)C5=CC[C@H]4C2(C)C)OC[C@@H](O)[C@@H]1O |  | 60.9 | 64.9 |  |  |
| C[C@@H]1C[C@]23OCC(C)(O)[C@H]2O[C@@]2(O3)[C@H]1[C@@]1(C)CC[C@@]34C[C@@]35CC[C@H](O[C@@H]3OC[C@@H](O)[C@H](O)[C@H]3O)C(C)(C)[C@@H]5CC=C4[C@]1(C)[C@H]2O (some centres undefined) |  | 14.6 | 63.2 |  | Active |
| COC(C)(C)[C@H]1O[C@@]23O[C@@H]1C[C@@H](C)[C@@H]2[C@@]1(C)CC[C@@]24C[C@@]25CC[C@H](O[C@@H]2OC[C@@H](O)[C@H](O)[C@H]2O)C(C)(C)[C@@H]5CC=C4[C@]1(C)[C@H]3O | Active | 0.4 | 75.6 |  |  |
| C[C@@H]1CC(=O)[C@H](O)[C@]2(O)[C@H]1[C@@]1(C)CC[C@@]34C[C@@]35CC[C@H](O[C@@H]3OC[C@@H](O)[C@H](O)[C@H]3O)C(C)(C)[C@@H]5CC=C4[C@]1(C)[C@H]2O |  | 8.6 | 69.6 | Active |  |
